This is an account of results in ChEMBL document CHEMBL5370667, “ent-Clavilactone J and Its Quinone Derivative, Meroterpenoids from the Fungus Resupinatus sp” (J Nat Prod, 2023).

For data set [1], the system named is Rhodotorula glutinis. Briefly: Antifungal activity against Rhodotorula glutinis DSM 10134 assessed as growth inhibition. It counts as functional.
For data set [2], the system named is SK-OV-3. Briefly: Antiproliferative activity against human SK-OV-3 cells assessed as cell growth inhibition. The class given is functional, cell-based. Put shortly:
(§1)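 IC50 (μM) determined against mammalian cell lines from the DSMZ ACC collection (SK-OV-3 without an ACC number), with epothilone B run in parallel as reference.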

Data set [3] relates to Bacillus subtilis. Briefly: Antibacterial activity against Bacillus subtilis DSM 10 assessed as bacterial growth inhibition. The class given is functional. Put shortly: (§2)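 Growth inhibition read as minimum inhibitory concentration (μg/mL) against strains from DSMZ. A positive-control antibiotic was run alongside.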
Data set [4] deals with Mycolicibacterium smegmatis. Nature of the data set: Antibacterial activity against Mycolicibacterium smegmatis ATCC 700084 assessed as bacterial growth inhibition. It counts as functional.
Data set [5] has as its system Staphylococcus aureus. Briefly: Antibacterial activity against Staphylococcus aureus DSM 346 assessed as bacterial growth inhibition. The class given is functional. Put shortly:
as §2

The test system of data set [6] is Acinetobacter baumannii. Briefly: Antibacterial activity against Acinetobacter baumannii DSM 30008 assessed as bacterial growth inhibition. It counts as functional.
The subject of data set [7] is Chromobacterium violaceum. Briefly: Antibacterial activity against Chromobacterium violaceum DSM 30191 assessed as bacterial growth inhibition. It counts as functional.
Data set [8] has as its system Escherichia coli. Briefly: Antibacterial activity against Escherichia coli DSM 1116 assessed as bacterial growth inhibition. The class given is functional.
The subject of data set [9] is Pseudomonas aeruginosa. Nature of the data set: Antibacterial activity against Pseudomonas aeruginosa DSM 19882 assessed as bacterial growth inhibition. It counts as functional.
Data set [10] deals with Mucor hiemalis. Nature of the data set: Antifungal activity against Mucor hiemalis DSM 2656 assessed as growth inhibition. The class given is functional.
For data set [11], the system named is Candida albicans. Briefly: Antifungal activity against Candida albicans DSM 1665 assessed as growth inhibition. It counts as functional.
For data set [12], the system named is A549. Briefly: Antiproliferative activity against human A549 cells assessed as cell growth inhibition. The class given is functional, cell-based. Put shortly: as §1
The subject of data set [13] is Schizosaccharomyces pombe. Nature of the data set: Antifungal activity against Schizosaccharomyces pombe DSM 70572 assessed as growth inhibition. It counts as functional.
The subject of data set [14] is Wickerhamomyces anomalus. Briefly: Antifungal activity against Wickerhamomyces anomalus DSM 6766 assessed as growth inhibition. The class given is functional.
Data set [15] in a line: Antiproliferative activity against mouse L929 cells assessed as cell growth inhibition. It counts as toxicity, cell-based. Put shortly: as §1
Data set [16] deals with KB 3-1. Nature of the data set: Antiproliferative activity against human KB-3-1 cells assessed as cell growth inhibition. The class given is functional, cell-based. Put shortly:
as §1

The test system of data set [17] is A-431. Nature of the data set: Antiproliferative activity against human A-431 cells assessed as cell growth inhibition. The class given is functional, cell-based. The essentials: as §1
Data set [18] relates to MCF7. Briefly: Antiproliferative activity against human MCF7 cells assessed as cell growth inhibition. The class given is functional, cell-based. Put shortly: as §1
Data set [19] relates to PC-3. Nature of the data set: Antiproliferative activity against human PC-3 cells assessed as cell growth inhibition. It counts as functional, cell-based. The essentials: as §1

≈ marks a conversion by molar mass, not a printed value. Calls of active or inactive are those of the source. The rule behind the calls is not given here.

For `C/C(=C\c1csc(C)n1)[C@@H]1C[C@@H]2O[C@]2(C)CCC[C@H](C)[C@H](O)[C@@H](C)C(=O)C(C)(C)[C@@H](O)CC(=O)O1` [PATUPILONE], the MIC in data set [1] worked out at 2.1 µg/mL (≈ 4.14 µM); in data set [3], 8.3 µg/mL (≈ 16.3 µM); in data set [4] it was 1.7 µg/mL (≈ 3.35 µM); in data set [5], 0.21 µg/mL (≈ 0.414 µM); in [6], 0.26 µg/mL (≈ 0.512 µM); in data set [7], 0.42 µg/mL (≈ 0.827 µM). Moreover, the minimal inhibitory concentration (MIC) in data set [8] turned out to be 1.7 µg/mL (≈ 3.35 µM); in [9], 0.21 µg/mL (≈ 0.414 µM); in [10] it was 4.2 µg/mL (≈ 8.27 µM); in data set [11] it was 8.3 µg/mL (≈ 16.3 µM); in data set [13], 4.2 µg/mL (≈ 8.27 µM); in data set [14] (Hansenula anomala) it was 8.3 µg/mL (≈ 16.3 µM). In addition, the half-inhibitory concentration (IC50) in data set [2] was 0.00018 µM; in [12], 5.3e-05 µM; in data set [15], 0.00043 µM; in data set [16], 3.4e-05 µM; in data set [17] it was 5.1e-05 µM; in data set [18] it was 0.03 nM. The IC50 in data set [19] was 0.00028 µM.

Take `C[C@@]12Cc3c(O)ccc(O)c3[C@@H]3OC(=O)[C@@]4(CC[C@@H]1O2)O[C@@H]34`: the inhibition result in data set [1], in [4], in data set [6], in data set [7], in data set [8] and in data set [9] was “inactive” in each case. For the same compound, the inhibition entry in [10], in data set [11], in data set [13] and in data set [14] was “inactive” in each case. The half-maximal inhibitory concentration (IC50) in data set [2] is 47 µM; in data set [12], 19 µM; in data set [15], 2.1 µM; in [16] it was 6.7 µM; in data set [17], 3.5 µM; in data set [18], 1900 nM. In addition, the IC50 in [19] came out at 18 µM. In addition, the minimum inhibitory concentration (MIC) in [3] worked out at 17 µg/mL (≈ 55.9 µM).

Consider `C[C@@]12CC3=C(C(=O)C=CC3=O)[C@@H]3OC(=O)[C@@]4(CC[C@@H]1O2)O[C@@H]34`, for which the inhibition entry in data set [1], in data set [4], in data set [6], in data set [7], in [8] and in data set [9] was “inactive” throughout. The inhibition entry in [10], in [11], in data set [13] and in [14] was “inactive” in each case. Also, the half-inhibitory concentration (IC50) in data set [2] was 30 µM; in data set [12], 57 µM; in data set [15], 6 µM; in data set [16], 22 µM; in data set [17], 6.5 µM; in data set [18], 4200 nM. The IC50 in data set [19] is 19 µM. Besides, the minimal inhibitory concentration (MIC) in data set [3] and in [5] was 67 µg/mL (≈ 222 µM) each time.
